Experiments:
HiDapE [1] = molecular target: T1, HiDapE (Haemophilus influenzae, UniProt P44514); test: Thermal shift assay, HiDapE; type: binding
T1 sequence (P44514 1-377): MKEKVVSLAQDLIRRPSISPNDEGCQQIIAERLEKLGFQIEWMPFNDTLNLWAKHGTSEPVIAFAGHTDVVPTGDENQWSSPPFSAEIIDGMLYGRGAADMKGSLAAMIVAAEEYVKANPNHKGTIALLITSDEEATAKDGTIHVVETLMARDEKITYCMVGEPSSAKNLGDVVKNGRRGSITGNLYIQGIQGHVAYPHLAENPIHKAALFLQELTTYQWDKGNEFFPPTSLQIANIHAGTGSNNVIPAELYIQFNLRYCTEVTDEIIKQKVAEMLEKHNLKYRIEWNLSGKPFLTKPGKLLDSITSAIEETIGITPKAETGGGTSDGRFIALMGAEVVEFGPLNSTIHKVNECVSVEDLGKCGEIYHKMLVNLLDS

AbDapE [2] = molecular target: T2, AbDapE (Acinetobacter baumannii, UniProt A3M8H2); test: DapE ninhydrin enzyme inhibition assay, AbDapE; type: biochemical; details: kinetic assays, modified ninhydrin assay
In short: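 Purified His-tag-cleaved AbDapE at 8 nM final in 50 mM HEPES pH 7.5, 30 °C. Test compound (DMSO, 5% final) is preincubated with enzyme for 10 min before 2 mM N6-methyl-L,L-SDAP. After 10 min, heat to 100 °C for 1 min, chill, add 2% ninhydrin, 80 °C for 15 min, then read A570.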

HiDapE [3] = molecular target: T1, HiDapE; details: read-out: HiDapE IC50 (sulfate); previously published enzyme inhibition; cited from earlier work
AbDapE-SeMet = AbDapE-SeMet (Acinetobacter baumannii, UniProt A3M8H2); test: Thermal shift assay, AbDapE-SeMet; type: binding; details: 6 μM AbDapE-SeMet + 10× dye
In short: (§1)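 SYPRO Orange thermal melt at 10× dye in 50 mM HEPES pH 7.5, 10 µL triplicates. Protein is 16 µM for native AbDapE and 6 µM for SeMet AbDapE, with DMSO kept below 5%. Tm comes from the negative first derivative of the melting curves, further differentiated to the third derivative. Ki is calculated from Tm plotted against log[test compound] using a derived van't Hoff equation.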

AbDapE [4] = molecular target: T2, AbDapE; test: Thermal shift assay, AbDapE native; type: binding; details: 16 μM AbDapE + 10× dye
In short: as §1

[5] = 0.001 mM Li2SO4, 200 nM HiDapE + 10× dye
[6] = 0.005 mM Li2SO4, 200 nM HiDapE + 10× dye
[7] = 0.1 mM Li2SO4, 200 nM HiDapE + 10× dye
[8] = 0.5 mM Li2SO4, 200 nM HiDapE + 10× dye
[9] = 1 mM Li2SO4, 200 nM HiDapE + 10× dye
[10] = 5 mM Li2SO4, 200 nM HiDapE + 10× dye
[11] = 10 mM Li2SO4, 200 nM HiDapE + 10× dye
[12] = 30 mM Li2SO4, 200 nM HiDapE + 10× dye
[13] = 50 mM Li2SO4, 200 nM HiDapE + 10× dye
[14] = 60 mM Li2SO4, 200 nM HiDapE + 10× dye
[15] = 70 mM Li2SO4, 200 nM HiDapE + 10× dye

T2 sequence (A3M8H2 whole entry): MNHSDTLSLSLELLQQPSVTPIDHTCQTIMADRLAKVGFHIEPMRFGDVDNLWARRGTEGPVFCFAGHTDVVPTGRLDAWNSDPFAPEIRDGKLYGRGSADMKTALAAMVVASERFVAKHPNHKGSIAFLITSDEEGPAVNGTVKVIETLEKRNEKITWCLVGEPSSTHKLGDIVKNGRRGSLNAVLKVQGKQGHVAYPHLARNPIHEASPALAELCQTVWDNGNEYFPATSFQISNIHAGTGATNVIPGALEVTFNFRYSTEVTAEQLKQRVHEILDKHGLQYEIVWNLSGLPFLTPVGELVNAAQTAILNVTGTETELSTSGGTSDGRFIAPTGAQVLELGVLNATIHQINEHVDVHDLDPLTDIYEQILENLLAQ
Sequence of AbDapE-SeMet (A3M8H2 whole entry): as above

Question: With `O=S(=O)([O-])[O-].[Li+].[Li+]` [Lithium sulfate] as the compound, how does the “Tm1 HiDapE” value (HiDapE [1]; [5]) read?
Answer: Its value is 51.7 ± 0.3 °C.

Question: What about the “Tm2 HiDapE” value (HiDapE [1]; [5]) of the same compound?
Answer: The value was 75.6 ± 0.3 °C.

Question: What about the “Tm1 HiDapE” value (HiDapE [1]; [6]) of the same compound?
Answer: The value was 51.4 ± 0.2 °C.

Question: And the “Tm2 HiDapE” value (HiDapE [1]; [6])?
Answer: Its value is 76.2 ± 0.5 °C.

Question: What about the “Tm1 HiDapE” value (HiDapE [1]; [7]) of the same compound?
Answer: Its value is 52.7 ± 0.4 °C.

Question: And the “Tm2 HiDapE” value (HiDapE [1]; [7])?
Answer: Its value is 76.1 ± 0.6 °C.

Question: And the “Tm1 HiDapE” value (HiDapE [1]; [8])?
Answer: The value was 51.2 ± 0.7 °C.

Question: And the “Tm2 HiDapE” value (HiDapE [1]; [8])?
Answer: The value was 78.3 ± 0.1 °C.

Question: And the “Tm1 HiDapE” value (HiDapE [1]; [9])?
Answer: The value was 50.7 ± 0.2 °C.

Question: And the “Tm2 HiDapE” value (HiDapE [1]; [9])?
Answer: The value was 77.8 ± 0.1 °C.

Question: And the “Tm1 HiDapE” value (HiDapE [1]; [10])?
Answer: Its value is 51.2 ± 0.6 °C.

Question: And the “Tm2 HiDapE” value (HiDapE [1]; [10])?
Answer: The value was 77.7 ± 0.1 °C.

Question: What about the “Tm1 HiDapE” value (HiDapE [1]; [11]) of the same compound?
Answer: The value was 51.2 ± 0.6 °C.

Question: What about the “Tm2 HiDapE” value (HiDapE [1]; [11]) of the same compound?
Answer: Its value is 77.4 ± 0.1 °C.

Question: What about the “Tm1 HiDapE” value (HiDapE [1]; [12]) of the same compound?
Answer: Its value is 52.6 ± 0.5 °C.

Question: And the “Tm2 HiDapE” value (HiDapE [1]; [12])?
Answer: Its value is 74.6 ± 0.3 °C.

Question: What about the “Tm1 HiDapE” value (HiDapE [1]; [13]) of the same compound?
Answer: Its value is 53.3 ± 0.5 °C.

Question: What about the “Tm2 HiDapE” value (HiDapE [1]; [13]) of the same compound?
Answer: The value was 75.9 ± 0.1 °C.

Question: What about the “Tm1 HiDapE” value (HiDapE [1]; [14]) of the same compound?
Answer: Its value is 53.3 ± 0.3 °C.

Question: And the “Tm2 HiDapE” value (HiDapE [1]; [14])?
Answer: The value was 73.8 ± 0.1 °C.

Question: And the “Tm1 HiDapE” value (HiDapE [1]; [15])?
Answer: The value was 54.4 ± 0.5 °C.

Question: And the “Tm2 HiDapE” value (HiDapE [1]; [15])?
Answer: The value was 76.6 ± 0.1 °C.

Question: What about the Ki (HiDapE [1]; read-out: Ki (HiDapE, thermal shift), Tm vs log [concentration], derived Van't Hoff equation, 200 nM HiDapE + 10× dye) of the same compound?
Answer: Its Ki is 18.4 mM.

Question: What about the “Effect on stability (Tm) of HiDapE, in words” value (HiDapE [1]; thermal shift assays) of the same compound?
Answer: Its value is “stabilize HiDapE”.

Question: And the “Mode of inhibition of AbDapE” value (AbDapE [2])?
Answer: Its value is “competitive inhibitors”.

Question: What about the IC50 (HiDapE [3]) of the same compound?
Answer: The IC50 was 13.8 mM.

Question: And the “Tm AbDapE-SeMet” value (AbDapE-SeMet; 0.001 mM Li2SO4)?
Answer: The value was 64.2 ± 0.7 °C.

Question: What about the “Tm AbDapE-SeMet” value (AbDapE-SeMet; 0.005 mM Li2SO4) of the same compound?
Answer: The value was 64.1 ± 0.3 °C.

Question: What about the “Tm AbDapE-SeMet” value (AbDapE-SeMet; 0.1 mM Li2SO4) of the same compound?
Answer: Its value is 64.0 ± 0.2 °C.

Question: What about the “Tm AbDapE-SeMet” value (AbDapE-SeMet; 0.5 mM Li2SO4) of the same compound?
Answer: Its value is 64.9 ± 0.1 °C.

Question: What about the “Tm AbDapE-SeMet” value (AbDapE-SeMet; 1 mM Li2SO4) of the same compound?
Answer: Its value is 64.7 ± 0.5 °C.

Question: What about the “Tm AbDapE-SeMet” value (AbDapE-SeMet; 5 mM Li2SO4) of the same compound?
Answer: Its value is 65.2 ± 0.1 °C.

Question: What about the “Tm AbDapE-SeMet” value (AbDapE-SeMet; 10 mM Li2SO4) of the same compound?
Answer: The value was 65.0 ± 0.3 °C.

Question: And the “Tm AbDapE-SeMet” value (AbDapE-SeMet; 50 mM Li2SO4)?
Answer: Its value is 63.1 ± 0.1 °C.

Question: What about the “Tm AbDapE-SeMet” value (AbDapE-SeMet; 70 mM Li2SO4) of the same compound?
Answer: The value was 61.8 ± 0.1 °C.

Question: What about the “Tm1 AbDapE” value (AbDapE [4]; 0.001 mM Li2SO4) of the same compound?
Answer: The value was 41.4 ± 0.1 °C.

Question: And the “Tm2 AbDapE” value (AbDapE [4]; 0.001 mM Li2SO4)?
Answer: Its value is 63.1 ± 0.1 °C.

Question: And the “Tm1 AbDapE” value (AbDapE [4]; 0.005 mM Li2SO4)?
Answer: The value was 41.8 ± 0.2 °C.

Question: What about the “Tm2 AbDapE” value (AbDapE [4]; 0.005 mM Li2SO4) of the same compound?
Answer: The value was 62.8 ± 0.2 °C.

Question: What about the “Tm1 AbDapE” value (AbDapE [4]; 0.1 mM Li2SO4) of the same compound?
Answer: The value was 41.6 ± 0.1 °C.

Question: And the “Tm2 AbDapE” value (AbDapE [4]; 0.1 mM Li2SO4)?
Answer: The value was 62.2 ± 0.1 °C.

Question: What about the “Tm1 AbDapE” value (AbDapE [4]; 0.5 mM Li2SO4) of the same compound?
Answer: Its value is 41.7 ± 0.1 °C.

Question: And the “Tm2 AbDapE” value (AbDapE [4]; 0.5 mM Li2SO4)?
Answer: The value was 63.1 ± 0.1 °C.

Question: And the “Tm1 AbDapE” value (AbDapE [4]; 1 mM Li2SO4)?
Answer: Its value is 41.3 ± 0.1 °C.

Question: What about the “Tm2 AbDapE” value (AbDapE [4]; 1 mM Li2SO4) of the same compound?
Answer: Its value is 63.0 ± 0.1 °C.

Question: And the “Tm1 AbDapE” value (AbDapE [4]; 5 mM Li2SO4)?
Answer: Its value is 41.6 ± 0.1 °C.

Question: And the “Tm2 AbDapE” value (AbDapE [4]; 5 mM Li2SO4)?
Answer: Its value is 61.5 ± 0.2 °C.

Question: And the “Tm1 AbDapE” value (AbDapE [4]; 10 mM Li2SO4)?
Answer: Its value is 41.5 ± 0.1 °C.

Question: What about the “Tm2 AbDapE” value (AbDapE [4]; 10 mM Li2SO4) of the same compound?
Answer: Its value is 60.4 ± 0.1 °C.

Question: And the “Tm1 AbDapE” value (AbDapE [4]; 30 mM Li2SO4)?
Answer: The value was 42.2 ± 0.2 °C.

Question: And the “Tm2 AbDapE” value (AbDapE [4]; 30 mM Li2SO4)?
Answer: The value was 59.1 ± 0.2 °C.

Question: What about the “Tm1 AbDapE” value (AbDapE [4]; 50 mM Li2SO4) of the same compound?
Answer: Its value is 42.1 ± 0.1 °C.

Question: What about the “Tm2 AbDapE” value (AbDapE [4]; 50 mM Li2SO4) of the same compound?
Answer: Its value is 58.3 ± 0.1 °C.

Question: What about the “Tm1 AbDapE” value (AbDapE [4]; 60 mM Li2SO4) of the same compound?
Answer: The value was 42.4 ± 0.2 °C.

Question: And the “Tm2 AbDapE” value (AbDapE [4]; 60 mM Li2SO4)?
Answer: Its value is 57.5 ± 0.1 °C.

Question: What about the “Tm1 AbDapE” value (AbDapE [4]; 70 mM Li2SO4) of the same compound?
Answer: The value was 42.4 ± 0.3 °C.

Question: And the “Tm2 AbDapE” value (AbDapE [4]; 70 mM Li2SO4)?
Answer: The value was 56.7 ± 0.2 °C.
